Source: ChEMBL document CHEMBL3421532, “Synthesis and antiproliferative activity of α-branched α,β-unsaturated ketones in human hematological and solid cancer cell lines” (Eur J Med Chem, 2015)
Calls of active or inactive are those of the source. The rule behind the calls is not given here.

Key:
[1] = test system: NB-4; experiment: Acceleration of RA-induced granulocytic differentiation in human NB4 cells in presence of all-trans retinoic acid relative to control; type: functional
[2] = Induction of apoptosis in human NB4 cells assessed as cell death; type: functional, NB-4
Summary of the method: (§1)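 NB4 acute promyelocytic leukemia cells were grown in RPMI 1640 + GlutaMAX with 10% FBS and penicillin/streptomycin at 37 °C under 5% CO₂. Cells were seeded in 6-well plates at 1∙10⁶ per well and treated for 24 and 48 h; DMSO served as the solvent control. Apoptotic cells were quantified by annexin V binding. Values are the mean of two independent experiments.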

[3] = test system: MCF7; experiment: Cell cycle arrest in human MCF7 cells assessed as increase in cell population at S phase at 10 uM after 48 hrs by flow cytometry; type: functional, cell-based
Summary of the method: (§2)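 Cells seeded in 6-well plates at 1∙10⁶ (NB4) or 0.45∙10⁶ (A549, MCF-7) per well. Treated for 48 h at 10 (NB4, MCF-7), 20 and 30 (A549), or, for NB4, a lower 5; DMSO solvent control. Cell cycle phase distribution and sub-G1 measured by flow cytometry. Mean of two independent experiments.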

[4] = test system: NB-4; experiment: Induction of cell death in human NB4 cells assessed as elevated sub-G1 population at 10 uM after 48 hrs by flow cytometry; type: functional, cell-based; summary of the method: as §2
[5] = test system: A549; experiment: Cell cycle arrest in human A549 cells assessed as increase in cell population at S phase at 30 uM after 48 hrs by flow cytometry; type: functional, cell-based; summary of the method: as §2
[6] = test system: MCF7; experiment: Antiproliferative activity against human MCF7 cells assessed as cell growth inhibition after 48 hrs by XTT assay; type: functional, cell-based; details: MCF7, 48 h
Summary of the method: (§3)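 NB4 grown in RPMI 1640 with 10% FBS and penicillin/streptomycin, A549 and MCF-7 in DMEM, all at 37 °C and 5% CO2. Cells seeded at 1.5∙10⁴ (NB4) or 1.0∙10⁴ (A549, MCF-7) per well. Adherent lines dosed 24 h after plating, NB4 shortly after. Triplicate concentrations from 0.1 to 100, DMSO control at 0.5% v/v. After 48 h exposure, XTT added for 2 h. A450 minus A690 read, GI50 reported with SE.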

[7] = Antiproliferative activity against human NB4 cells assessed as cell growth inhibition after 48 hrs by XTT assay; type: functional, cell-based; details: NB-4, 48 h; summary of the method: as §3
[8] = test system: A549; experiment: Induction of apoptosis in human A549 cells at 20 to 30 uM after 24 to 48 hrs by annexin V binding assay; type: functional, cell-based
Summary of the method: (§4)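 Cells seeded in 6-well plates at 1∙10⁶ (NB4) or 0.45∙10⁶ (A549, MCF-7) per well. Treated at 5 (NB4), 20 and 30 (A549) or 10 (MCF-7). Apoptotic cell percentage measured by annexin V binding after 24 and 48 h. Mean of two independent experiments.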

[9] = Cell cycle arrest in human NB4 cells assessed as increase in cell population at S phase at 5 uM after 48 hrs by flow cytometry; type: functional, cell-based; details: NB-4; summary of the method: as §2
[10] = test system: A549; experiment: Antiproliferative activity against human A549 cells assessed as cell growth inhibition after 48 hrs by XTT assay; type: functional, cell-based; details: A549, 48 h; summary of the method: as §3
[11] = test system: A549; experiment: Cell cycle arrest in human A549 cells assessed as slight increase in cell population at S phase at 20 uM after 48 hrs by flow cytometry; type: functional, cell-based; summary of the method: as §2
[12] = test system: A549; experiment: Cell cycle arrest in human A549 cells assessed as slight increase in cell accumulation at G2/M phase at 20 uM after 48 hrs by flow cytometry; type: functional, cell-based; summary of the method: as §2
[13] = test system: MCF7; experiment: Cell cycle arrest in human MCF7 cells assessed as increase in cell population at G2/M phase at 10 uM after 48 hrs by flow cytometry; type: functional, cell-based; summary of the method: as §2
[14] = Induction of apoptosis in human NB4 cells assessed as cell death at 5 uM after 24 hrs by annexin V binding assay; type: functional, NB-4; summary of the method: as §1
[15] = Cell cycle arrest at G0/G1 phase in human NB4 cells at 1 uM by flow cytometry; type: functional, cell-based; details: NB-4
[16] = test system: NB-4; experiment: Antiproliferative activity against human NB4 cells assessed as decrease in cell viability at 1 uM after 96 hrs by trypan blue exclusion test; type: functional, cell-based
Summary of the method: (§5)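 Log-phase NB4 cells at 0.5 × 10⁶ cells/ml were exposed to test agent alone or combined with 1 µM retinoic acid for 24, 48, 72 and 96 h. At each time point, aliquots were stained with 0.2% trypan blue, and viable and dead cells were counted on a hematocytometer.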

[17] = Cell cycle arrest in human NB4 cells assessed as increase in cell population at G2/M phase at 5 uM after 48 hrs by flow cytometry; type: functional, cell-based; details: NB-4; summary of the method: as §2
[18] = test system: NB-4; experiment: Induction of granulocytic differentiation in human NB4 cells at 1 uM after 48 hrs by CD11b assay (reference value: 8.5%); type: functional
[19] = test system: NB-4; experiment: Acceleration of RA-induced granulocytic differentiation in human NB4 cells at 1 uM after 24 to 96 hrs by NBT assay in presence of 1 uM all-trans retinoic acid relative to control; type: functional
Summary of the method: (§6)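 NB4 cells were treated with agent, 1 µM retinoic acid, or both, for 24–96 h. Differentiation was scored as reduction of NBT to formazan after PMA stimulation. NBT-positive cells were counted in 5 non-overlapping fields at ×400 and averaged per field. Three independent experiments; mean ± SD.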

[20] = test system: NB-4; experiment: Induction of granulocytic differentiation in human NB4 cells at 1 uM after 24 to 96 hrs by NBT assay; type: functional, cell-based; summary of the method: as §6
[21] = test system: NB-4; experiment: Antiproliferative activity against human NB4 cells assessed as decrease in cell viability at 1uM in presence of 1 uM all-trans retinoic acid after 96 hrs by trypan blue exclusion test; type: functional, cell-based; summary of the method: as §5
[22] = Cell cycle arrest in human NB4 cells assessed as accumulation of cells at G0/G1 phase at 1 uM after 24 hrs by flow cytometry in presence of 1 uM all-trans retinoic acid; type: functional, cell-based; details: NB-4
[23] = test system: NB-4; experiment: Acceleration of RA-induced granulocytic differentiation in human NB4 cells at 1 uM after 48 hrs by CD11b assay in presence of 1 uM all-trans retinoic acid (reference value: 79.9%); type: functional
[24] = test system: NB-4; experiment: Induction of apoptosis in human NB4 cells at 5 uM after 24 to 48 hrs by annexin V binding assay; type: functional, cell-based; summary of the method: as §4
[25] = Cell cycle arrest in human NB4 cells assessed as increase in cell population at G0/G1 phase at 5 uM after 48 hrs by flow cytometry; type: functional, cell-based; details: NB-4; summary of the method: as §2
[26] = test system: MCF7; experiment: Induction of apoptosis in human MCF7 cells at 10 uM after 24 to 48 hrs by annexin V binding assay; type: functional, cell-based; summary of the method: as §4

For COc1cc2nc(N3CCCN(C)CC3)nc(NC3CCN(Cc4ccccc4)CC3)c2cc1OC, the Activity [1] was 10%.

For O=C(/C=C/c1cccc(S(=O)(=O)Nc2ccccc2)c1)NO [BELINOSTAT], the Activity [2] was 20% and the Activity [1] was 13%.

With C=C(C(=O)c1ccc(OC)cc1)C(OC(C)=O)c1ccc(Cl)cc1Cl (stereo not given) the Activity [3] was “Active”, the Activity [4] was “Active” and the Activity [5] was “Active”. For the same compound, the IC50 [6] was 8.3 µM, the IC50 [7] was 5.4 µM and the Activity [8] was “Active”. The Activity [9] was “Active”, the IC50 [10] was 17.6 µM and the Activity [11] was “Active”. The Activity [12] was “Active”, the Activity [13] was “Active” and the Activity [14] was >50%.

With CC1=C(/C=C/C(C)=C/C=C/C(C)=C/C(=O)O)C(C)(C)CCC1 the Activity [15] was 17.3% and the Activity [16] was “Active”.

For C=C(C(=O)c1ccc(OC)cc1OC)C(OC(C)=O)c1ccc([N+](=O)[O-])cc1 (stereo not given), the Activity [4] was “Active”, the IC50 [6] was 10.4 µM and the IC50 [7] was 5 µM. For the same compound, the Activity [9] was “Active”, the IC50 [10] was 43.5 µM and the Activity [14] was >50%.

In the case of C=C(C(=O)c1ccc(OC)cc1)C(O)c1ccc([N+](=O)[O-])cc1 (stereo not given), the Activity [3] is reported as “Active”, the Activity [4] is reported as “Active” and the IC50 [6] is reported as 11 µM. The IC50 [7] was 5.4 µM, the IC50 [10] was 23.8 µM and the Activity [13] was “Active”. The Activity [17] was “Active”.

For COc1ccc(C(=O)/C(=C/c2ccc([N+](=O)[O-])cc2)CC(C)C)cc1, the Activity [4] was “Active”, the Activity [18] was 9.5% and the Activity [15] was “inactive”. The IC50 [6] was > 100 µM, the Activity [19] was 8% and the Activity [20] was “inactive”. The IC50 [7] was 0.6 µM, the IC50 [10] was > 100 µM and the Activity [21] was “Active”. For the same compound, the Activity [22] was 18.2%, the inhibition [16] was “Active” and the Activity [23] was 87.9%. The Activity [24] was “inactive” and the Activity [25] was “Active”.

With CCN(CC)C/C(=C\c1ccc([N+](=O)[O-])cc1)C(=O)c1ccc(OC)cc1 the Activity [3] was “Active”, the Activity [4] was “Active” and the IC50 [6] was 4.3 µM. For the same compound, the IC50 [7] was 1.2 µM, the Activity [9] was “Active” and the IC50 [10] was 22 µM. For the same compound, the Activity [13] was “Active” and the Activity [26] was “Active”.

With C=C(C/C(=C\c1ccc(OC(=O)c2ccccc2)cc1)C(=O)c1ccc(OC)cc1)C(=O)c1ccc(OC)cc1 the Activity [4] was “Active”, the IC50 [6] was > 100 µM and the IC50 [7] was 6.7 µM. The IC50 [10] was > 100 µM and the Activity [17] was “Active”.

With COc1cccc2c1C(=O)c1c(O)c3c(c(O)c1C2=O)C[C@@](O)(C(=O)CO)C[C@@H]3O[C@H]1C[C@H](N)[C@H](O)[C@H](C)O1 [DOXORUBICIN] the Activity [2] was 80%.

O=[As][As+](=O)[O-] (stereo not given) [ARSENIC TRIOXIDE] showed an Activity [2] of 27%.

With CC(=O)OC/C(=C\c1ccccc1F)C(=O)c1ccccc1 the Activity [4] was “Active”, the IC50 [6] was 14.6 µM and the IC50 [7] was 5.8 µM. For the same compound, the Activity [9] was “Active”, the IC50 [10] was 68.7 µM and the Activity [14] was >50%.
